Results as given in ChEMBL document CHEMBL1123712, “Synthesis and biological activity of novel calcium channel blockers: 2,5-dihydro-4-methyl-2-phenyl-1,5-benzothiazepine-3-carboxylic acid esters and 2,5-dihydro-4-methyl-2-phenyl-1,5-benzodiazepine-3-carboxylic acid esters” (J Med Chem, 1987).

Assays:
[1] = target: Voltage-dependent L-type calcium channel subunit alpha-1C (Canis lupus familiaris); test: Reduction in amplitude of calcium-dependent slow-response action potential by blocking voltage sensitive calcium channel
Oryctolagus cuniculus = species on record: Oryctolagus cuniculus; test: Calcium channel blocking activity in rabbit; type: functional
Summary of the method: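 Thoracic aorta strips from male New Zealand rabbits (1.8–2.4 kg) in Krebs PSS at 37 °C, gassed 95% O2/5% CO2, pH 7.35. Contracted with high-K+ (100 mM KCl, NaCl reduced equimolar) Krebs. At plateau tension, increasing concentrations added cumulatively. Relaxation normalized to initial tension. IC50 by logit transformation of concentration-response curves.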

Rattus norvegicus [2] = test: Percent decrease in blood pressure in hypertensive rat at 60 mg/kg po; type: functional
Summary of the method: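 Spontaneously hypertensive rats dosed orally. Read-out was percent fall in blood pressure.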

Rattus norvegicus [3] = test: Percent decrease in blood pressure in hypertensive rat at 16 mg/kg po; type: functional
Summary of the method: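 Spontaneously hypertensive rats dosed orally. Blood pressure read-out expressed as percent decrease. Test agents were given […] po.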

**Q.** Which IC50 [1] does the source give for `CO/C(O)=C1\C(C)=Nc2ccccc2SC1c1cccc([N+](=O)[O-])c1` (stereo unspecified) here?
**A.** Its IC50 is 140 nM.

**Q.** And the IC50 (Oryctolagus cuniculus)?
**A.** Its IC50 is 1200 nM.

**Q.** For `COc1ccc([C@@H]2Sc3ccccc3N(CCN(C)C)C(=O)[C@@H]2OC(C)=O)cc1` [DILTIAZEM], which Decrease (Rattus norvegicus [2]) is on record?
**A.** Its Decrease is 10%.

**Q.** What about the IC50 (Oryctolagus cuniculus) of the same compound?
**A.** Its IC50 is 1000 nM.

**Q.** Which IC50 (Oryctolagus cuniculus) does the source give for `CO/C(O)=C1\C(C)=Nc2ccccc2S(=O)(=O)C1c1ccccc1` (stereo unspecified) here?
**A.** Its IC50 is 10000 nM.

**Q.** For `CO/C(O)=C1\C(C)=Nc2ccccc2SC1c1ccccc1C(F)(F)F` (stereo unspecified), which IC50 (Oryctolagus cuniculus) is on record?
**A.** The IC50 was 12000 nM.

**Q.** `COC(=O)C1=C(C)N(CCN(C)C)c2ccccc2SC1c1cccc([N+](=O)[O-])c1` (stereo unspecified) was tested. Which IC50 (Oryctolagus cuniculus) did it give?
**A.** Its IC50 is 1100 nM.

**Q.** How did the IC50 (Oryctolagus cuniculus) turn out when `CO/C(O)=C1\C(C)=Nc2ccccc2SC1c1ccccc1` (stereo unspecified) was run?
**A.** Its IC50 is 1700 nM.

**Q.** What does the source list for `COC(=O)C1=C(C)NC(C)=C(C(=O)OC)C1c1ccccc1[N+](=O)[O-]` [NIFEDIPINE]?
**A.** Decrease (Rattus norvegicus [3]): 25%; IC50 (Oryctolagus cuniculus): 1 nM

**Q.** For `CO/C(O)=C1\C(C)=Nc2ccccc2SC1c1ccc([N+](=O)[O-])cc1` (stereo unspecified), which IC50 (Oryctolagus cuniculus) is on record?
**A.** The IC50 was 3000 nM.

**Q.** How did the IC50 (Oryctolagus cuniculus) turn out when `CC1=Nc2ccccc2SC(c2cccc([N+](=O)[O-])c2)/C1=C(\O)OC(C)C` (stereo unspecified) was run?
**A.** The IC50 was 500 nM.

**Q.** For `CCO/C(O)=C1\C(C)=Nc2ccccc2SC1c1cccc([N+](=O)[O-])c1` (stereo unspecified), which IC50 (Oryctolagus cuniculus) is on record?
**A.** Its IC50 is 400 nM.

**Q.** Which IC50 (Oryctolagus cuniculus) does the source give for `CO/C(O)=C1\C(C)=Nc2ccccc2SC1c1ccccc1[N+](=O)[O-]` (stereo unspecified) here?
**A.** Its IC50 is 300 nM.

**Q.** How did the IC50 (Oryctolagus cuniculus) turn out when `CO/C(O)=C1\C(C)=Nc2ccccc2SC1c1ccc(OC)cc1` (stereo unspecified) was run?
**A.** The IC50 was 22000 nM.

**Q.** How did the IC50 (Oryctolagus cuniculus) turn out when `CCO/C(O)=C1\C(C)=Nc2ccccc2NC1c1cccc([N+](=O)[O-])c1` (stereo unspecified) was run?
**A.** The IC50 was 1600 nM.
